Experiments:
MDA-MB-231 [1] = test: Cell cycle arrest in estrogen receptor deficient human MDA-MB-231 cells assessed as accumulation at G2/M phase at 1 uM after 72 hrs using propidium iodide staining by flow cytometry relative to control; format: functional
How it was run: (§1)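 MDA-MB-231 cells in DMEM with 10% FBS and 2 mM L-glutamine, seeded at 18 × 10⁴ cells/mL. Exposed to test agent at the stated final concentration, or to 1% (v/v) ethanol vehicle, for 24, 48 or 72 h. Harvested by scraping and centrifugation, then RNase A treatment and propidium iodide DNA staining for at least 30 min at 37 °C. 10,000 cells per sample read at 488 nm by flow cytometry; mean ± SD of three experiments.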

MDA-MB-231 [2] = test: Cell cycle arrest in estrogen receptor deficient human MDA-MB-231 cells assessed as appearance of polyploidy at 100 nM after 72 hrs using propidium iodide staining by flow cytometry relative to control; format: functional
How it was run: (§2)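 MDA-MB-231 cells seeded at 18 × 10⁴ cells/mL and exposed to 1% (v/v) ethanol vehicle or compound at final concentrations (10 nM, 100 nM, 10 µM at all times; 1 µM also at 24 and 72 h). Cells harvested after 24, 48 or 72 h and treated with RNase A and propidium iodide for at least 30 min at 37 °C. 10,000 cells read at 488 nm by flow cytometry. Percent cells per phase reported, including polyploid; mean ± SD of three experiments.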

MDA-MB-231 [3] = test: Cell cycle arrest in estrogen receptor deficient human MDA-MB-231 cells assessed as appearance of polyploidy at 10 uM after 72 hrs using propidium iodide staining by flow cytometry relative to control; format: functional; how it was run: as §2
MDA-MB-231 [4] = test: Cell cycle arrest in estrogen receptor deficient human MDA-MB-231 cells assessed as accumulation at G1 phase at 10 uM after 72 hrs using propidium iodide staining by flow cytometry relative to control; format: functional; how it was run: as §1
MDA-MB-231 [5] = test: Cell cycle arrest in estrogen receptor deficient human MDA-MB-231 cells assessed as accumulation at G1 phase at 10 uM after 48 hrs using propidium iodide staining by flow cytometry relative to control; format: functional; how it was run: as §1
MDA-MB-231 [6] = test: Cell cycle arrest in estrogen receptor deficient human MDA-MB-231 cells assessed as accumulation at sub-G1 phase at 10 uM after 48 hrs using propidium iodide staining by flow cytometry relative to control; format: functional; how it was run: as §1
MDA-MB-231 [7] = test: Cell cycle arrest in estrogen receptor deficient human MDA-MB-231 cells assessed as accumulation at S phase at 100 nM after 48 hrs using propidium iodide staining by flow cytometry relative to control; format: functional; how it was run: as §1
MDA-MB-231 [8] = test: Cell cycle arrest in estrogen receptor deficient human MDA-MB-231 cells assessed as accumulation at S phase at 100 nM after 72 hrs using propidium iodide staining by flow cytometry relative to control; format: functional; how it was run: as §1
MCF7 = test: Antiproliferative activity against human MCF7 cells expressing estrogen receptor after 72 hrs by MTT assay; format: functional, cell-based; settings: MCF7, 72 h
MDA-MB-231 [9] = test: Cell cycle arrest in estrogen receptor deficient human MDA-MB-231 cells assessed as accumulation at G2/M phase at 100 nM after 24 hrs using propidium iodide staining by flow cytometry relative to control; format: functional; how it was run: as §1
MDA-MB-231 [10] = test: Cell cycle arrest in estrogen receptor deficient human MDA-MB-231 cells assessed as accumulation at S phase at 10 nM after 24 hrs using propidium iodide staining by flow cytometry relative to control; format: functional; how it was run: as §1
MDA-MB-231 [11] = test: Cell cycle arrest in estrogen receptor deficient human MDA-MB-231 cells assessed as accumulation at S phase at 10 nM after 48 hrs using propidium iodide staining by flow cytometry relative to control; format: functional; how it was run: as §1
MDA-MB-231 [12] = test: Cell cycle arrest in estrogen receptor deficient human MDA-MB-231 cells assessed as appearance of polyploidy at 1 uM after 24 hrs using propidium iodide staining by flow cytometry relative to control; format: functional; how it was run: as §1
MDA-MB-231 [13] = test: Cell cycle arrest in estrogen receptor deficient human MDA-MB-231 cells assessed as accumulation at sub-G1 phase at 1 uM after 24 hrs using propidium iodide staining by flow cytometry relative to control; format: functional; how it was run: as §1
MDA-MB-231 [14] = test: Cell cycle arrest in estrogen receptor deficient human MDA-MB-231 cells assessed as accumulation at sub-G1 phase at 10 nM after 72 hrs using propidium iodide staining by flow cytometry relative to control; format: functional; how it was run: as §1
MDA-MB-231 [15] = test: Cytotoxicity against estrogen receptor deficient human MDA-MB-231 cells assessed as LDH release at 10 uM; format: functional
How it was run: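 After compound treatment, LDH was measured with a commercial LDH kit. Result is % cell lysis at 10 μM compound.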

MDA-MB-231 [16] = test: Cell cycle arrest in estrogen receptor deficient human MDA-MB-231 cells assessed as accumulation at G1 phase at 10 uM after 24 hrs using propidium iodide staining by flow cytometry relative to control; format: functional; how it was run: as §1
MDA-MB-231 [17] = test: Cell cycle arrest in estrogen receptor deficient human MDA-MB-231 cells assessed as accumulation at sub-G1 phase at 10 nM after 24 hrs using propidium iodide staining by flow cytometry relative to control; format: functional; how it was run: as §1
MDA-MB-231 [18] = test: Cell cycle arrest in estrogen receptor deficient human MDA-MB-231 cells assessed as accumulation at G2/M phase at 100 nM after 72 hrs using propidium iodide staining by flow cytometry relative to control; format: functional; how it was run: as §1
MDA-MB-231 [19] = test: Cell cycle arrest in estrogen receptor deficient human MDA-MB-231 cells assessed as accumulation at G1 phase at 100 nM after 48 hrs using propidium iodide staining by flow cytometry relative to control; format: functional; how it was run: as §1
MDA-MB-231 [20] = test: Cell cycle arrest in estrogen receptor deficient human MDA-MB-231 cells assessed as accumulation at S phase at 1 uM after 72 hrs using propidium iodide staining by flow cytometry relative to control; format: functional; how it was run: as §1
MDA-MB-231 [21] = test: Cell cycle arrest in estrogen receptor deficient human MDA-MB-231 cells assessed as appearance of polyploidy at 10 nM after 48 hrs using propidium iodide staining by flow cytometry relative to control; format: functional; how it was run: as §1
MDA-MB-231 [22] = test: Cell cycle arrest in estrogen receptor deficient human MDA-MB-231 cells assessed as accumulation at sub-G1 phase at 100 nM after 24 hrs using propidium iodide staining by flow cytometry relative to control; format: functional; how it was run: as §1
MDA-MB-231 [23] = test: Cell cycle arrest in estrogen receptor deficient human MDA-MB-231 cells assessed as accumulation at sub-G1 phase at 10 nM after 48 hrs using propidium iodide staining by flow cytometry relative to control; format: functional; how it was run: as §1
MDA-MB-231 [24] = test: Cell cycle arrest in estrogen receptor deficient human MDA-MB-231 cells assessed as accumulation at sub-G1 phase at 100 nM after 72 hrs using propidium iodide staining by flow cytometry relative to control; format: functional; how it was run: as §1
MDA-MB-231 [25] = test: Cell cycle arrest in estrogen receptor deficient human MDA-MB-231 cells assessed as appearance of polyploidy at 10 nM after 72 hrs using propidium iodide staining by flow cytometry relative to control; format: functional; how it was run: as §1
MDA-MB-231 [26] = test: Cell cycle arrest in estrogen receptor deficient human MDA-MB-231 cells assessed as appearance of polyploidy at 10 uM after 48 hrs using propidium iodide staining by flow cytometry relative to control; format: functional; how it was run: as §2
MDA-MB-231 [27] = test: Cell cycle arrest in estrogen receptor deficient human MDA-MB-231 cells assessed as accumulation at G2/M phase at 10 nM after 72 hrs using propidium iodide staining by flow cytometry relative to control; format: functional; how it was run: as §1
MDA-MB-231 [28] = test: Cell cycle arrest in estrogen receptor deficient human MDA-MB-231 cells assessed as accumulation at G1 phase at 100 nM after 24 hrs using propidium iodide staining by flow cytometry relative to control; format: functional; how it was run: as §1
MDA-MB-231 [29] = test: Cell cycle arrest in estrogen receptor deficient human MDA-MB-231 cells assessed as accumulation at sub-G1 phase at 100 nM after 48 hrs using propidium iodide staining by flow cytometry relative to control; format: functional; how it was run: as §1

`COc1ccc(C2CC(=O)N2c2cc(OC)c(OC)c(OC)c2)cc1O` (stereo not given) gave an Activity (MDA-MB-231 [1]) of 21.24%, an Activity (MDA-MB-231 [2]) of 2.99% and an Activity (MDA-MB-231 [3]) of 3.38%. The Activity (MDA-MB-231 [4]) was 17.14%, the Activity (MDA-MB-231 [5]) was 14.44% and the Activity (MDA-MB-231 [6]) was 51.27%. It also gave an Activity (MDA-MB-231 [7]) of 8.9%, an Activity (MDA-MB-231 [8]) of 5.34% and an IC50 (MCF7) of 17 nM. For the same molecule, the Activity (MDA-MB-231 [9]) was 59.43%, the Activity (MDA-MB-231 [10]) was 12.55% and the Activity (MDA-MB-231 [11]) was 13.36%. For the same molecule, the Activity (MDA-MB-231 [12]) was 4.31%, the Activity (MDA-MB-231 [13]) was 7.08% and the Activity (MDA-MB-231 [14]) was 15.25%. The Activity (MDA-MB-231 [15]) was 16%, the Activity (MDA-MB-231 [16]) was 29.3% and the Activity (MDA-MB-231 [17]) was 3.72%. For the same molecule, the Activity (MDA-MB-231 [18]) was 12.62%, the Activity (MDA-MB-231 [19]) was 10.76% and the Activity (MDA-MB-231 [20]) was 7.76%. It also gave an Activity (MDA-MB-231 [21]) of 6.1%, an Activity (MDA-MB-231 [22]) of 4.88% and an Activity (MDA-MB-231 [23]) of 11.57%. It also gave an Activity (MDA-MB-231 [24]) of 63.1%, an Activity (MDA-MB-231 [25]) of 3.55% and an Activity (MDA-MB-231 [26]) of 2.28%. For the same molecule, the Activity (MDA-MB-231 [27]) was 17.68%, the Activity (MDA-MB-231 [28]) was 18.95% and the Activity (MDA-MB-231 [29]) was 37.5%.
